Experimental data pooled from the literature.
Protocols differ between the studies behind these lines.
Cell line: PC-9
Observed: cell growth or viability
Time: 72 h

O=C(Nc1ccc(F)cc1)Nc1nc2cc(-c3ccc4ncn(CC5CC5)c(=O)c4c3)ccc2s1
IC50 (MTT): > 20 µM

COc1ccc(N(Cc2csc(-c3ccc(C)cc3)n2)C(=O)CCCCCC(=O)NO)cc1
IC50 (MTT): 0.46 µM

CCCn1cnc2ccc(-c3ccc4sc(NC(=O)Nc5ccc(F)cc5)nc4c3)cc2c1=O
IC50 (MTT): 1.51 µM

O=C(Nc1ccc(Cl)cc1)Nc1ccc(-c2cn(Cc3ccc(Cl)cc3)nn2)cc1
viability (CCK-8; 50 µM): 81.3%

COc1ccc(NC(=O)NCc2cn(Cc3ccc(Br)cc3)nn2)cc1
viability (CCK-8; 20 µM): 100%

O=C(Nc1cccc(-c2cn(Cc3ccc(Br)cc3)nn2)c1)Nc1ccccc1Br
viability (CCK-8; 50 µM): 92.6%

CCCCNC(=O)Nc1nc2cc(-c3ccc4ncn(Cc5ccccc5)c(=O)c4c3)ccc2s1
IC50 (MTT): > 20 µM

COc1ccc(NC(=O)Nc2cccc(-c3cn(Cc4ccc(Cl)cc4)nn3)c2)cc1
viability (CCK-8; 50 µM): 89.5%

CC(C)CCn1cnc2ccc(-c3ccc4sc(NC(=O)Nc5ccc(F)cc5)nc4c3)cc2c1=O
IC50 (MTT): 9.09 µM

O=C(NCc1cn(Cc2ccc(Cl)cc2)nn1)Nc1ccc(Cl)cc1
viability (CCK-8; 20 µM): 83.2%

COc1cccc(NC(=O)Nc2nc3cc(-c4ccc5ncn(CCN(C)C)c(=O)c5c4)ccc3s2)c1
IC50 (MTT): 5.24 µM

COc1ccc(NC(=O)Nc2ccc(-c3cn(Cc4ccc(C)cc4)nn3)cc2)cc1
viability (CCK-8; 50 µM): 96%

O=C(NCc1cn(Cc2ccc(Cl)cc2)nn1)Nc1ccccc1Br
viability (CCK-8; 50 µM): 127%

COc1ccc(N(Cc2csc(-c3ccc(Br)cc3)n2)C(=O)CCCCCC(=O)NO)cc1
IC50 (MTT): 1.86 µM

COc1ccc(NC(=O)NCc2cn(Cc3ccc(C)cc3)nn2)cc1
viability (CCK-8; 20 µM): 105%

O=C(Nc1ccc(-c2cn(Cc3ccc(Cl)cc3)nn2)cc1)Nc1ccccc1Br
viability (CCK-8; 50 µM): 103%

Cc1ccccc1Cn1cc(-c2cccc(NC(=O)Nc3ccc(F)cc3)c2)nn1
viability (CCK-8; 20 µM): 88.9%

O=C(Nc1ccc(Cl)cc1)Nc1ccc(-c2cn(Cc3ccc(Br)cc3)nn2)cc1
viability (CCK-8; 20 µM): 71.5%

CCCCn1cnc2ccc(-c3ccc4sc(NC(=O)Nc5ccc(F)cc5)nc4c3)cc2c1=O
IC50 (MTT): 6.17 µM

COc1ccc(NC(=O)Nc2ccc(-c3cn(Cc4ccc(Br)cc4)nn3)cc2)cc1
viability (CCK-8; 50 µM): 96.4%
